Active and inactive are the calls of the source.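 The calls were made as follows, unless noted: active = fluorescence slope higher than the sample average by over 3 SD (cut at about -0.22 in these data, passing the limit was not always enough); inactive = the rest.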
Columns and labels:
[1] = inhibitors of TNFa-induced NFkB p65 translocation, primary screen, imaging, HUVEC, MLSMR starter and 10KST1 sets (AID 438;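 active = inhibition above 20% together with a positive visual image hit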;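 also: compound added about 3h40 before a 20 min TNFalpha stimulation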;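 as to inhibition: signal is the nuclear over cytoplasmic p65 intensity ratio per well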); settings: HUVEC TNFa-induced p65 nuclear translocation; cell count: measured here: nuclei count (cytotoxicity indicator), at 2.08 µM; inhibition: at 2 µM, stronger effect = higher value, 0% TNFa-plus-vehicle, 100% no-TNFa wells
[2] = inhibitors of E-selectin induction by TNFa, primary screen, imaging, HUVEC, immunofluorescence, MLSMR starter and 10KST1 sets (AID 487;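 active = visually confirmed hit in the image check and inhibition above 20%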;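 as to inhibition: signal is fraction of cell area covered by stained E-selectin grains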;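 as to nuclei count: 100% = median nuclei count of all wells on the same plate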); settings: HUVEC TNFalpha-induced E-selectin immunofluorescence imaging, at 2 µM; inhibition: stronger effect = higher value; nuclei count: measured here: cell number, toxicity
[3] = DUSP6 inhibitors restoring Erk phosphorylation by chemical complementation, primary imaging in DUSP6-transfected HeLa (AID 609;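 active = compounds giving at least 50% inhibition in the cell-based MKP-3 phosphatase rescue imaging test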;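 as to inhibition: phospho-Erk level distribution per well compared with pooled transfected vehicle control wells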); settings: HeLa MKP-3 transfected, phospho-Erk imaging KS statistic, at 10 µM, cells stimulated with TPA for 15 min
[4] = target: Dual specificity protein phosphatase 6 (Homo sapiens) (UniProt Q16828); assay: as above; settings: HeLa MKP-3 transfected, phospho-Erk imaging KS statistic; at 10 µM; stronger effect = higher value; cells stimulated with TPA for 15 min
[5] = target: Voltage-gated potassium channel subunit beta-2 (Rattus norvegicus) (UniProt P62483); assay: KvBeta enzyme negative modulators, primary screen, biochemical, NADPH fluorescence (AID 622); settings: recombinant KvBeta, 4-cyanobenzaldehyde reduction, at 10 µM, stronger effect = higher value;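 also: slope of raw intensity against log time taken from 70 to 1610 s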
[6] = target: Voltage-gated potassium channel subunit beta-2 (Rattus norvegicus) (UniProt P62483); assay: KvBeta positive modulators, primary screen, biochemical, NADPH fluorescence (AID 623;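 active = NADPH fluorescence slope more negative than the mean of all samples by about 3 SD, 99.7% confidence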;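 also: fluorescence intensity change per second fitted from 20 to 320 s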); settings: Recombinant KvBeta, NADPH fluorescence decrease slope, 10 min; at 10 µM; stronger effect = lower value
[7] = target: Muscarinic acetylcholine receptor M4 (Homo sapiens) (UniProt P08173); assay: compounds altering M4/GIRK thallium flux, either direction, primary screen, M4 allosteric agonist project, cell-based, HEK293 M4/GIRK, BTC-AM (AID 625;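 active = fluorescence slope after compound addition differing from the mean of all tested samples at 99.7% confidence, mostly higher but some lower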;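 also: thallium influx through GIRK channels coupled to M4 in HEK293 cells with BTC-AM dye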); settings: at 10 µM, actives lie on both sides
Procedure, shortened: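 Material: M4/GIRK1/GIRK2 stable HEK293 cell line. Medium: pH 7.3 thallium assay buffer. Dosing: single compound concentration, 10 µM final. Schedule: 1 h dye loading, 2 min kinetic read. Measured by: kinetic fluorescence with BTC-AM dye. Read-out: post-addition slope, 15–24 s, of baseline-normalized fluorescence. Benchmarks: carbachol and DMSO controls.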

[8] = inhibitors of larval lipid processing in zebrafish, primary screen, whole organism, PED6 fluorescence, gall bladder and intestine (AID 686;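 active = a full or partial loss of lipid-probe fluorescence in the fish gall bladder, intestine or both, judged by eye; inactive = no fluorescence loss, or compound toxic to the fish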;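 also: larvae 5 to 7 days old with five fish per well; signal comes from phospholipase A2 cleavage of quenched PED6 carried via bile; overnight exposure to compound and PED6 before scoring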); settings: Zebrafish larvae PED6 lipid processing, fluorescence scoring; screened at 20 µM (by protocol)
Procedure, shortened: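 System: live zebrafish larvae aged 5-7 days, whole organism; measure: graded gall bladder and intestinal fluorescence inhibition per well; incubation: overnight exposure; reagent: ingested quenched lipid PED6 at 100 nM; signal: By-eye fluorescence microscopy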

[9] = inhibitors of Chlamydomonas gravitaxis, primary screen, whole organism, Chlamydomonas reinhardtii, WT vs cilia-less mutant, absorbance, 96-well (AID 463189;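 active = inhibition at or above 50% relative to wild type and mutant plate controls; inactive = inhibition below 50%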;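 also: 0% = wild type cc124 cells in DMSO and 100% = ciliumless bld1 mutant cells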); settings: OD600 absorbance, 2 days, at 10 µM, stronger effect = higher value
[10] = measured here: cell density z-score
[11] = measured here: nuclear c-Myc green intensity z-score
[12] = measured here: nuclear pErk red intensity z-score, stronger effect = higher value

Chain of Muscarinic acetylcholine receptor M4 (Homo sapiens) (P08173 whole entry, looked up): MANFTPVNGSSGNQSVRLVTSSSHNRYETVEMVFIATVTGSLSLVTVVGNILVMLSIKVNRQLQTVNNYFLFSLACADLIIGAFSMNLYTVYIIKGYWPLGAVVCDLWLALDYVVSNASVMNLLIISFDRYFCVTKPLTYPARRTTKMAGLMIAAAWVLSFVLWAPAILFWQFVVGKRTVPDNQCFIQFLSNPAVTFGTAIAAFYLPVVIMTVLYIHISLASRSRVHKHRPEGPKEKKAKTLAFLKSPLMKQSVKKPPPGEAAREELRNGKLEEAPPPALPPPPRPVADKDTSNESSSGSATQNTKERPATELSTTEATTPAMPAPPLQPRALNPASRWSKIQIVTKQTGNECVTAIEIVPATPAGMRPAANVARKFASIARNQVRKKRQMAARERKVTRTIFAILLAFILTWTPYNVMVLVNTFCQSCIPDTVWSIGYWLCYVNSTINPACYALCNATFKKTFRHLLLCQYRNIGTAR
Chain of Voltage-gated potassium channel subunit beta-2 (Rattus norvegicus) (P62483 whole entry, looked up): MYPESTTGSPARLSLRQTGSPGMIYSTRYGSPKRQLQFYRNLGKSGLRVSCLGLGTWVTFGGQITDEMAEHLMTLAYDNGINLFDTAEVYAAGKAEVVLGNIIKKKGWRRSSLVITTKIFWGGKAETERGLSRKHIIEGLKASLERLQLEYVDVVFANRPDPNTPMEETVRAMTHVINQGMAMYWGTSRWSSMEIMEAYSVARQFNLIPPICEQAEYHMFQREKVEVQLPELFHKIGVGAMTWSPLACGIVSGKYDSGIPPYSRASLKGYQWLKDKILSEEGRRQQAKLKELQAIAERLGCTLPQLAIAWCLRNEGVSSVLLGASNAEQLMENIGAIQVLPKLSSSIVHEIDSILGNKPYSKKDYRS
Chain of Dual specificity protein phosphatase 6 (Homo sapiens) (Q16828 whole entry, looked up): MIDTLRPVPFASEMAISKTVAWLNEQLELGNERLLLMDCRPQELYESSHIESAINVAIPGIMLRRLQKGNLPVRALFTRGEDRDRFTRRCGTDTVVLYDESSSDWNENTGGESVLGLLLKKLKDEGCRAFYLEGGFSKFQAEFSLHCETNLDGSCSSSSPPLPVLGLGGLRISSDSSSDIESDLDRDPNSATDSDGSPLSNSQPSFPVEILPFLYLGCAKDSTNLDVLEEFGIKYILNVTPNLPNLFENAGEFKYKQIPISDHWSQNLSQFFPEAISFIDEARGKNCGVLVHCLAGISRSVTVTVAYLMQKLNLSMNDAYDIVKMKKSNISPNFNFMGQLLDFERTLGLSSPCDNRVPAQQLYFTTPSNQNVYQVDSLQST

Row | SMILES | cell count [1] | inhibition [1] | inhibition [2] | nuclei count [2] [%] | z-score [3, 10] | z-score [3, 11] | z-score [3, 12] | inhibition [4] | fluorescence slope [5] | NADPH fluorescence slope [6] | fluorescence slope [7] | outcome [8] | inhibition [9]
1 | O=C1NCC(COCC2CC=CCC2)O1 (configuration not stated) | 574 | -4% (inactive) | 50.9% (inactive) | 136 | 0.151 | -0.463 | -0.815 | 19.4% (inactive) | -0.408 (inactive) | -2.8e-05 (inactive) | 0.0053 (inactive) | inactive | 41.8% (inactive)
2 | CC1(C)CC(=O)C2=C(C1)OC(N)=C(C#N)C2C1C=CCCC1 (configuration not stated) | 725 | -1.5% (inactive) | -74.9% (inactive) | 173 | -0.465 | 0.0637 | 1.38 | 7.83% (inactive) | -0.43 (inactive) | -5.1e-05 (inactive) | 0.00473 (inactive) | inactive | 9.73% (inactive)
3 | Cn1c(NCc2cccnc2)nc2c1c(=O)n(Cc1ccccc1F)c(=O)n2C | 696 | 3% (inactive) | -201% (inactive) | 167 | 0.699 | -0.869 | 1.16 | 11.9% (inactive) | -0.51 (inactive) | -6e-05 (inactive) | 0.00566 (inactive) | inactive | 18.1% (inactive)
4 | CCCSc1nc(O)c(C2OC(=O)c3c2ccc(OC)c3OC)c(=O)n1C (configuration not stated) | 560 | -1.3% (inactive) | 29.6% (inactive) | 143 | 0.566 | -0.178 | 0.157 | 7.93% (inactive) | -0.415 (inactive) | -3.7e-05 (inactive) | 0.00648 (inactive) | inactive | 12.4% (inactive)
5 | Cc1ccccc1COc1ccc(/C(O)=C2/C(=O)C(=O)N(CCCn3ccnc3)C2c2ccco2)cc1 (configuration not stated) | 642 | -2.1% (inactive) | -23.1% (inactive) | 171 | -1.5 | -0.323 | 2.13 | 9.37% (inactive) | -0.48 (inactive) | -0.00012 (inactive) | 0.00521 (inactive) | inactive | 13.6% (inactive)
6 | CCc1nc(NCC(C)C)c(C#N)c2c1COC(C)(C)C2 | 547 | 7.2% (inactive) | -13.8% (inactive) | 106 | -2.04 | -0.00331 | 2.22 | -9.91% (inactive) | -0.203 (inactive) | 2.4e-07 (inactive) | 0.00805 (inactive) | inactive | -8.36% (inactive)
7 | CCc1c(C)c2cc(Cl)c(O)c(CN3CCCCC3)c2oc1=O | 634 | -3.5% (inactive) | 6.3% (inactive) | 174 | 0.309 | 0.0643 | -0.532 | -10.6% (inactive) | -0.0112 (inactive) | -2.8e-08 (inactive) | 0.00604 (inactive) | inactive | -1.88% (inactive)
8 | COc1cc(Cn2ccnc2)c(OC)cc1Cn1ccnc1 | 588 | 0.1% (inactive) | -64% (inactive) | 154 | 0.988 | 1.55 | 0.136 | 1.63% (inactive) | -0.422 (inactive) | -0.000118 (inactive) | 0.0052 (inactive) | inactive | 10.7% (inactive)
9 | Cc1ccc2[nH]c3c(c2c1)CN(C(=O)CN1CC(C)OC(C)C1)CC3 (configuration not stated) | 409 | -6.9% (inactive) | -299% (inactive) | 169 | 1.01 | 0.157 | -0.0941 | 3.42% (inactive) | -0.466 (inactive) | -0.000107 (inactive) | 0.00334 (inactive) | inactive | 26.6% (inactive)
10 | COCCCn1c(C)nc2c(c1=O)c1nc3ccccc3nc1n2CCc1ccccc1 | 709 | 4.3% (inactive) | 18.7% (inactive) | 162 | -0.739 | -0.364 | -0.291 | -9.53% (inactive) | -0.341 (inactive) | -5.1e-05 (inactive) | 0.00467 (inactive) | inactive | 8.3% (inactive)
11 | C=C(C)CN(CC)CCC(=O)Nc1ccc(OC)cc1OC | 486 | -7.5% (inactive) | -273% (inactive) | 172 | -0.562 | 0.149 | 0.762 | -7.28% (inactive) | -0.424 (inactive) | -3.9e-05 (inactive) | 0.0048 (inactive) | inactive | 11.3% (inactive)
12 | C=CCOc1ccc(/C(O)=C2/C(=O)C(=O)N(CCCN3CCOCC3)C2c2ccccc2)cc1 (configuration not stated) | 400 | -4.5% (inactive) | -152% (inactive) | 142 | 0.832 | -1.64 | 0.377 | 7.73% (inactive) | -0.44 (inactive) | -0.000122 (inactive) | 0.00439 (inactive) | inactive | 3.35% (inactive)
13 | Cc1cccc(-n2ncc3c(NCCN4CCOCC4)ncnc32)c1 | 596 | -8.2% (inactive) | 0.1% (inactive) | 156 | -0.984 | 1.25 | -0.89 | -2.59% (inactive) | -0.397 (inactive) | -2.6e-05 (inactive) | 0.00826 (inactive) | inactive | 34% (inactive)
14 | N#Cc1cc(Oc2cccc3cccnc23)c(-n2nnc3ccccc32)cc1C#N | 527 | -0.1% (inactive) | -156% (inactive) | 145 | 2.59 | -0.877 | -1.07 | 6.04% (inactive) | -0.438 (inactive) | -2.5e-05 (inactive) | 0.0061 (inactive) | inactive | 25.9% (inactive)
